Results: ChEMBL document CHEMBL3576866, “Discovery of a Cyclic Boronic Acid β-Lactamase Inhibitor (RPX7009) with Utility vs Class A Serine Carbapenemases” (J Med Chem, 2015)
pIC50, pKi: −log10 of the molar value.

Experiments:
[1] = system: Klebsiella pneumoniae; assay: In vivo inhibition of KPC in Klebsiella pneumoniae KP1074 in Swiss webster neutropenic mouse lung infection model assessed as biapenem deltalog10CFU in lung at 50 mg/kg, ip administered every 2 hrs starting at 2 hrs postinfection measured after 24 hrs; format: functional
[2] = target: Beta-lactamase (Klebsiella pneumoniae) (UniProt Q93LQ9); assay: Inhibition of Klebsiella pneumoniae KP1084 KPC-3 assessed as ertapenem MIC at 4 ug/ml by broth microdilution method
Chain of Beta-lactamase (Klebsiella pneumoniae) (Q93LQ9 as listed by the source): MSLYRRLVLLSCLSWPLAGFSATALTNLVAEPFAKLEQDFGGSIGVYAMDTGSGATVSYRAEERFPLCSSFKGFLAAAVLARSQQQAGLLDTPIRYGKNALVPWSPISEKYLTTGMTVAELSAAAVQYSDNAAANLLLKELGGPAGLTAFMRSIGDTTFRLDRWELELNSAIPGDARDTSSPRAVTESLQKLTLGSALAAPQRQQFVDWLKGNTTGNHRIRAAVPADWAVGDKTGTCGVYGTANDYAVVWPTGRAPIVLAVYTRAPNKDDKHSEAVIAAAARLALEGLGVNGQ
Procedure, shortened: (§1)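 CLSI broth microdilution (M07-A9, 2012) MIC of the carbapenem against clinical serine carbapenemase-producing strain, tested alone and with the inhibitor held at a fixed 4 μg/mL.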

[3] = system: Klebsiella oxytoca; assay: Inhibition of Klebsiella oxytoca KX1019 OXA-2 assessed as meropenem MIC at 4 ug/ml by broth microdilution method
[4] = system: Klebsiella pneumoniae; assay: Inhibition of Klebsiella pneumoniae KP1087 KPC-2 assessed as ertapenem MIC at 4 ug/ml by broth microdilution method; procedure, shortened: as §1
[5] = system: Klebsiella pneumoniae; assay: Inhibition of Klebsiella pneumoniae KP1088 SHV-11 assessed as imipenem MIC at 4 ug/ml by broth microdilution method
Procedure, shortened: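 CLSI broth microdilution (M07-A9, 2012) against the clinical K. pneumoniae isolate. Carbapenem MICs were read alone and with 9f held at a fixed 4 μg/mL.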

[6] = target: Carbapenem-hydrolyzing beta-lactamase KPC (Klebsiella oxytoca) (UniProt Q848S6); assay: Inhibition of Klebsiella oxytoca KX1017 KPC-2 assessed as meropenem MIC at 4 ug/ml by broth microdilution method; procedure, shortened: as §1
Chain of Carbapenem-hydrolyzing beta-lactamase KPC (Klebsiella oxytoca) (Q848S6 whole entry, the tested form may be a part): as the sequence (Q93LQ9 as listed by the source) above

[7] = Half life in rat at 300 mg/kg, iv administered as 0.5 hrs infusion by HPLC-MS method; format: ADME, organism-based; settings: in vivo
[8] = target: T1, Beta-lactamase SHV-1 (Klebsiella pneumoniae) (UniProt P0AD64); assay: Inhibition of Klebsiella pneumoniae KP1082 SHV-1 assessed as meropenem MIC at 4 ug/ml by broth microdilution method; procedure, shortened: as §1
T1 sequence (whole entry): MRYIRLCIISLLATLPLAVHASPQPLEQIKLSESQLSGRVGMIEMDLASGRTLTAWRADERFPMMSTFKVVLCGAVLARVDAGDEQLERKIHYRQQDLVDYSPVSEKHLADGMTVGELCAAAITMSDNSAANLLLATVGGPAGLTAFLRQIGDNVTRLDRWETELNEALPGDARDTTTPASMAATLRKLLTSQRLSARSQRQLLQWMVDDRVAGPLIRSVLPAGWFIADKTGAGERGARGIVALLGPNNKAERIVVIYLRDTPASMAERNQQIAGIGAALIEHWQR

[9] = target: Carbapenem-hydrolyzing beta-lactamase KPC (Klebsiella oxytoca) (UniProt Q848S6); assay: Inhibition of Klebsiella oxytoca KX1019 KPC-2 assessed as biapenem MIC at 4 ug/ml by broth microdilution method
[10] = Half life in rat at 1000 mg/kg, iv administered as 0.5 hrs infusion by HPLC-MS method; format: ADME, organism-based; settings: in vivo
[11] = system: Klebsiella oxytoca; assay: Inhibition of Klebsiella oxytoca KX1019 OXA-2 assessed as biapenem MIC at 4 ug/ml by broth microdilution method
[12] = system: Klebsiella oxytoca; assay: Inhibition of Klebsiella oxytoca KX1017 SHV-30 assessed as meropenem MIC at 4 ug/ml by broth microdilution method
[13] = target: Carbapenem-hydrolyzing beta-lactamase KPC (Klebsiella oxytoca) (UniProt Q848S6); assay: Inhibition of Klebsiella oxytoca KX1019 KPC-2 assessed as ertapenem MIC at 4 ug/ml by broth microdilution method
[14] = AUC (0 to infinity) in rat at 100 mg/kg, iv administered as 0.5 hrs infusion by HPLC-MS method; format: ADME, organism-based; design: dose 100 mg/kg, route intravenous, time infinity; settings: in vivo
[15] = Inhibition of Escherichia coli recombinant TEM-10 assessed as substrate nitrocefin degradation preincubated for 10 mins followed by substrate addition measured every 10 secs for 10 mins by spectrophotometric analysis
Procedure, shortened: (§2)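 β-Lactamases purified from overexpressing recombinant E. coli. Enzyme preincubated with inhibitor at varying concentrations for 10 min at room temperature in 50 mM Na phosphate pH 7.0, 0.1 mg/mL BSA. Then 50 μM nitrocefin (final) added and cleavage read at 490 nm every 10 s for 10 min. Ki derived by the Waley method.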

[16] = system: Klebsiella oxytoca; assay: Inhibition of Klebsiella oxytoca KX1001 OXA-2 assessed as cefepime MIC at 4 ug/ml by broth microdilution method
Procedure, shortened: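 CLSI broth microdilution (M07-A9) against clinical strains expressing serine β-lactamases.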

[17] = Inhibition of Escherichia coli recombinant P99 assessed as substrate nitrocefin degradation preincubated for 10 mins followed by substrate addition measured every 10 secs for 10 mins by spectrophotometric analysis; procedure, shortened: as §2
[18] = target: T2, Class A carbapenemase (Enterobacter cloacae) (UniProt A7WP95); assay: Inhibition of Enterobacter cloacae ECL1061 KPC-3 assessed as cefepime MIC at 4 ug/ml by broth microdilution method
T2 sequence (whole entry): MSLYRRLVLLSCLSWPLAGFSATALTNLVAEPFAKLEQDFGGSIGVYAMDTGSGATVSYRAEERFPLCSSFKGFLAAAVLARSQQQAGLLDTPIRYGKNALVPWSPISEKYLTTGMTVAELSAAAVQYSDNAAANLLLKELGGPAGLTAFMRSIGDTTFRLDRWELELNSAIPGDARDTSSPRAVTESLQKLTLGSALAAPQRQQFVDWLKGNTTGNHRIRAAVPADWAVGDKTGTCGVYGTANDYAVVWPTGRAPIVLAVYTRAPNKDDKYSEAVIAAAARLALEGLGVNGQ

[19] = Inhibition of chymotrypsin (unknown origin) using Suc-AAPF-AMC as substrate preincubated for 10 mins followed by substrate addition measured for 30 mins by spectrophotometric analysis; design: species or system Homo sapiens
Procedure, shortened: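 Chymotrypsin, from a commercial source, in 20 mM Tris-HCl, pH 8, 150 mM NaCl, 2.5 mM CaCl2. Incubated 10 min at 37 °C with varied inhibitor concentrations. Suc-AAPF-AMC (listed at 10 μM) was added and the reaction read for 30 min. Rates were relative to untreated; IC50 is the concentration giving 50% inhibition.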

[20] = system: Klebsiella pneumoniae; assay: Inhibition of Klebsiella pneumoniae KP1008 KPC-2 assessed as imipenem MIC at 4 ug/ml by broth microdilution method; procedure, shortened: as §1
[21] = target: Beta lactamase TEM-1 (Klebsiella pneumoniae) (UniProt Q7B899); assay: Inhibition of Klebsiella pneumoniae KP1004 TEM-1 assessed as imipenem MIC at 4 ug/ml by broth microdilution method; procedure, shortened: as §1
Chain of Beta lactamase TEM-1 (Klebsiella pneumoniae) (Q7B899 as listed by the source): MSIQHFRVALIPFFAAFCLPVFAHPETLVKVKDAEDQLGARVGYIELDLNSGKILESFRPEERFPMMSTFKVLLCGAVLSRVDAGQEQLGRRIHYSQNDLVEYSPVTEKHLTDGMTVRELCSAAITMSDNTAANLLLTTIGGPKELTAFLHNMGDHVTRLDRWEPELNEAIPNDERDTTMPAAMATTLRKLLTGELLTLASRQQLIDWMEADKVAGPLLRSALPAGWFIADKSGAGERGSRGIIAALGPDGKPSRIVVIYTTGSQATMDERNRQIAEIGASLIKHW

[22] = system: Klebsiella oxytoca; assay: Inhibition of Klebsiella oxytoca KX1017 SHV-30 assessed as biapenem MIC at 4 ug/ml by broth microdilution method
[23] = target: T2, Class A carbapenemase (Enterobacter cloacae); assay: Inhibition of Enterobacter cloacae ECL1058 KPC-3 assessed as imipenem MIC at 4 ug/ml by broth microdilution method
[24] = Inhibition of Escherichia coli recombinant KPC-2 assessed as substrate nitrocefin degradation preincubated for 10 mins followed by substrate addition measured every 10 secs for 10 mins by spectrophotometric analysis; procedure, shortened: as §2
[25] = system: Homo sapiens; assay: Clearance in human at 1 g administered as 3 hrs of infusion; format: ADME, organism-based; settings: in vivo, iv
[26] = target: Beta lactamase TEM-1 (Klebsiella pneumoniae) (UniProt Q7B899); assay: Inhibition of Klebsiella pneumoniae KP1087 TEM-1 assessed as imipenem MIC at 4 ug/ml by broth microdilution method
Procedure, shortened: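 Carbapenem MIC by CLSI broth microdilution (M07-A9), carbapenem titrated with inhibitor held at fixed 4 μg/mL, against clinical serine-carbapenemase-producing strain KP1087 (KPC-2, CTX-M-15, SHV-11, TEM-1; double porin mutant).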

## O=C(O)C[C@@H]1CC[C@H](NC(=O)Cc2cccs2)B(O)O1 [VABORBACTAM]
[1]
  deltalog10CFU: -2.19
[2]
  MIC: 4 mg/L
[3]
  MIC: < 0.06 mg/L
[4]
  MIC: 2 mg/L
[5]
  MIC: ≤ 0.06 mg/L
[6]
  MIC: < 0.06 mg/L
[7]
  half-life: 15.6 min
[8]
  MIC: < 0.06 mg/L
[9]
  MIC: 0.25 mg/L
[10]
  half-life: 24 min
[11]
  MIC: 0.25 mg/L
[12]
  MIC: < 0.06 mg/L
[13]
  MIC: 0.25 mg/L
[14]
  AUC(0-inf): 64 µg·h/mL
[15]
  pKi: 6.96
[16]
  MIC: 0.5 mg/L
[17]
  pKi: 7.28
[18]
  MIC: 2 mg/L
[19]
  pIC50: < 3.00
[20]
  MIC: ≤ 0.06 mg/L
[21]
  MIC: < 0.06 mg/L
[22]
  MIC: < 0.06 mg/L
[23]
  MIC: 0.25 mg/L
[24]
  pKi: 7.16
[25]
  clearance: 12.8 L/h
[26]
  MIC: 0.25 mg/L
